One may read the IC50 as the concentration that inhibits the measured activity by half. The low end stands for inhibition by little substance, the high end for a need for much substance.

These results are taken from ChEMBL document CHEMBL1125180, “3-Hydroxy-3-methylglutaryl-coenzyme A reductase inhibitors. 8. Side chain ether analogues of lovastatin” (J Med Chem, 1991).

Structures are written as SMILES.

The nature of test [1]: The relative potency by comparing its IC50 value with that of mevastatin. The procedure, abridged: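 Compounds were tested in salt form for intrinsic inhibition of HMG-CoA reductase. Mevastatin (compactin) was run alongside in the same test and set to a relative potency of 100. Each compound's relative potency was derived by comparing its IC50 with that of mevastatin.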

Test [2] addresses T1, 3-hydroxy-3-methylglutaryl-coenzyme A reductase (Rattus norvegicus, UniProt P51639).
T1 sequence (P51639 whole entry): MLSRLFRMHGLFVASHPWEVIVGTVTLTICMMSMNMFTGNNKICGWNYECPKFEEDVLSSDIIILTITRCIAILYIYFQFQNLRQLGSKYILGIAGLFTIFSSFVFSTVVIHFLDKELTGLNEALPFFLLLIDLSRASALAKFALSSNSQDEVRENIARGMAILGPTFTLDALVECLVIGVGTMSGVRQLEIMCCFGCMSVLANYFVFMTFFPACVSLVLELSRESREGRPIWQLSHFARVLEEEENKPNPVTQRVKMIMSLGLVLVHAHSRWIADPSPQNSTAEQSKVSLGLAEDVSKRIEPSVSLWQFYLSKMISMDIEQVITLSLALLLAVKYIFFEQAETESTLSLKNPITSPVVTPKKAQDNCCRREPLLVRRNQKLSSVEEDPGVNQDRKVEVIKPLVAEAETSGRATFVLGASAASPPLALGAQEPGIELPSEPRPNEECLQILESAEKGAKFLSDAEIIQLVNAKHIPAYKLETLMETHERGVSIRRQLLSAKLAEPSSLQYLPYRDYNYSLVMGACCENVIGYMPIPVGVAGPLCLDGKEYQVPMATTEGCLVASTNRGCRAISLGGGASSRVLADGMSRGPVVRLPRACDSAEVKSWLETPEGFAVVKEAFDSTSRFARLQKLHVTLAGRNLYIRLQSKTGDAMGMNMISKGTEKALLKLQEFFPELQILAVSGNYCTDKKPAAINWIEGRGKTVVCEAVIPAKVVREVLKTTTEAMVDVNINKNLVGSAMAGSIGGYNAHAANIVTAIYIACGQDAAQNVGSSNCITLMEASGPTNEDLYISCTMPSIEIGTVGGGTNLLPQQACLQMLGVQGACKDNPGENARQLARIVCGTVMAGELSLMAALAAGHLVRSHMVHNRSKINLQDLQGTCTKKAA
Briefly: In vitro inhibitory activity against rat liver HMG-CoA reductase enzyme.

In test [1], `C=CCC(=O)O[C@H]1C[C@@H](C)C=C2C=C[C@H](C)[C@H](CCC3C[C@@H](O)CC(=O)O3)[C@H]21` (some centres not stated) came in with a Relative potency of 187. The IC50 in test [2] is 0.0029 µM.

In test [1], `C[C@H]1C=C2C=C[C@H](C)[C@H](CCC3C[C@@H](O)CC(=O)O3)[C@H]2[C@@H](OCc2ccccc2)C1` (some centres not stated) returned a Relative potency of 20. The same molecule gave an IC50 in test [2] of 0.027 µM.

`C[C@H]1C=C2C=C[C@H](C)[C@H](CC[C@@H]3C[C@@H](O)CC(=O)O3)[C@H]2[C@@H](OC(=O)Cc2ccccc2)C1`: the Relative potency in test [1] was determined as 29.

Regarding `C[C@H]1C=C2C=C[C@H](C)[C@H](CCC3C[C@@H](O)CC(=O)O3)[C@H]2[C@@H](OCc2ccc(Cl)cc2)C1` (some centres not stated), the Relative potency in test [1] worked out at 8.5. The IC50 in test [2] amounted to 0.17 µM.

The molecule `C=C(C)CO[C@H]1C[C@@H](C)C=C2C=C[C@H](C)[C@H](CCC3C[C@@H](O)CC(=O)O3)[C@H]21` (some centres not stated) returned a Relative potency in test [1] of 1.5. The molecule also came in with an IC50 in test [2] of 0.36 µM.

In the case of `CO[C@H]1C[C@@H](C)C=C2C=C[C@H](C)[C@H](CCC3C[C@@H](O)CC(=O)O3)[C@H]21` (some centres not stated), the Relative potency in test [1] amounted to 0.2. Half-maximal inhibition in test [2] (IC50) required 2.81 µM.

Consider `C[C@H]1C=C2C=C[C@H](C)[C@H](CCC3C[C@@H](O)CC(=O)O3)[C@H]2[C@@H](OCc2ccc(F)cc2)C1` (some centres not stated), for which the Relative potency in test [1] was determined as 119. Further, the IC50 in test [2] came to 0.0047 µM.

`CC(=O)O[C@H]1C[C@@H](C)C=C2C=C[C@H](C)[C@H](CCC3C[C@@H](O)CC(=O)O3)[C@H]21` (some centres not stated): the Relative potency in test [1] is 2.1. This molecule also gave an IC50 in test [2] of 0.269 µM.

`C=CCO[C@H]1C[C@@H](C)C=C2C=C[C@H](C)[C@H](CCC3C[C@@H](O)CC(=O)O3)[C@H]21` (some centres not stated) had a Relative potency in test [1] of 1.5. The molecule also gave an IC50 in test [2] of 0.37 µM.
